Source: PubChem (several laboratories)
The list is not random: actives were taken first. Their share in the collection is about 1.7%.
Pemphigus Ab inh – blocks pemphigus antibody binding to human desmoglein-3. P32926. DSG3-coupled beads, scFv-anti-DSG3-GFP binding, flow cytometry; stronger effect = lower value. binding (percent of control), % at 10 µM. 310,000 tested, 0.48% active;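 active means binding more than 3 SD below its plate's average and above zero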;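 further: hits lower antibody fragment binding to DSG3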
Target sequence (P32926 whole entry, looked up, the tested form may be a part): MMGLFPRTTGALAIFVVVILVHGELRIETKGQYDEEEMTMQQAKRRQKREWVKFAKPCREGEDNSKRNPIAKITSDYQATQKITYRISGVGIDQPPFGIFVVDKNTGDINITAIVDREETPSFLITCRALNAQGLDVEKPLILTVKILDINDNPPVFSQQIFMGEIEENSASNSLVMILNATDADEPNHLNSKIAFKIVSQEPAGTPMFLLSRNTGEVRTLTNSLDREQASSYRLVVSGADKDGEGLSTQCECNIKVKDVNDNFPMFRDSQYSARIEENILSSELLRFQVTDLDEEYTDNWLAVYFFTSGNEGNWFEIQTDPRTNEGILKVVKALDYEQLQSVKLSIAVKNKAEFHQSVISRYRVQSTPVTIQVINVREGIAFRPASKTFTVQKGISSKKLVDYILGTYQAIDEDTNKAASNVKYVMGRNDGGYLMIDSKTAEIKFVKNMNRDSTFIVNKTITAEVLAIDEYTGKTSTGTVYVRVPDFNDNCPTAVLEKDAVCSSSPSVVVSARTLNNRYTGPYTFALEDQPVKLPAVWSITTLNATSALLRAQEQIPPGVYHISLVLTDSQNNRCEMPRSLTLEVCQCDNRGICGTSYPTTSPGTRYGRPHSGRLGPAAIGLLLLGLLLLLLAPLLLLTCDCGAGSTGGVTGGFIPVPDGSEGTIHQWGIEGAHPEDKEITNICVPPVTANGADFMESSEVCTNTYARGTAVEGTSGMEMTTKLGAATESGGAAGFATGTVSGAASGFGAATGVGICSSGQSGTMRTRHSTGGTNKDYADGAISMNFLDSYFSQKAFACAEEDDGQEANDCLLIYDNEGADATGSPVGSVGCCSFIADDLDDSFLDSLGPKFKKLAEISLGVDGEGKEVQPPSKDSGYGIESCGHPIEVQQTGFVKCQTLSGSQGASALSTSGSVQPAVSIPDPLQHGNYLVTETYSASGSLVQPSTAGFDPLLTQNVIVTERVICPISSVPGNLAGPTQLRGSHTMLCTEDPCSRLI
Efflux pump mplx – antifungal efflux pump inhibition, Nile Red retention; S. cerevisiae Candida pump triplex; inhibition, % at 10 µM; 330,000 tested, 0.44% active; AID 485275;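 active means plate passing quality check with inhibition over a set limit, or well fluorescence over plate mean plus 4 SD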;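 further: Nile Red retained in pooled yeast measured as flow cytometry median fluorescence; 0% = buffer negative control and 100% = Enniatin B positive control; higher means more Nile Red kept so more efflux inhibition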
Arrestin-AP2 inh – blocks beta-arrestin peptide binding to AP2 adaptin | FITC-arrestin peptide / GST-AP2 beads, flow cytometry; AP2 beta2 appendage carries R879A mutation | inhibition, % at 10 µM | 340,000 tested, 0.31% active;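 active means inhibition above a set limit, near 3 SD of compounds lacking own fluorescence, cut at about 54% in these data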;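 further: plate controls were DMSO wells for no effect and 5 µM unlabelled arrestin peptide for full effect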
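Material – AP2 appendage R879A on GSH beads · Buffer or medium – PBS with 0.05% Tween 20 and 0.1% BSA · Probe or stimulus – fluorescein-tagged arrestin peptide at 50 nM final · Incubation – compound with beads 12 min RT, then probe 1 h RT · Detection – high-throughput flow cytometry of beads, ex 488, em 535 nm · Evaluation – percent response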
Neddyl block – cullin neddylation inhibition; inhibition, % at 25 µM; P61081+Q13564; TR-FRET cullin neddylation, biochemical; 360,000 tested, 0.58% active; in the data active means inhibition above about 36%
Cmpd fluor yeast – compound fluorescence in yeast efflux pump counter-screen; 1,700 tested, 4% active; fluorescence ratio to DMSO, % at 10 µM; S. cerevisiae AD/pABC3, flow cytometry; shares compounds with Efflux pump mplx;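 active means fluorescence ratio to DMSO above its plate's cutoff, the plate mean ratio plus 5 SD, cut at about 210% in these data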;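 further: unstained yeast with no Nile Red so the signal is compound autofluorescence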
CaMdr1 efflux inh – inhibitors of Candida albicans Mdr1 efflux pump; shares compounds with Efflux pump mplx; AID 588518; S. cerevisiae AD/CaMDR1, Nile Red efflux, flow cytometry; 1,700 tested, 1% active; inhibition, % at 10 µM; in the data active means inhibition above about 26%;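 further: 0% = DMSO vehicle and 100% = reference inhibitor; higher means more Nile Red retained so more efflux inhibition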
CaCdr2 efflux inh – blocks the Candida albicans Cdr2 efflux pump in yeast. shares compounds with Efflux pump mplx. S. cerevisiae AD/CaCDR2, Nile Red retention, flow cytometry. Nile Red retention ratio vs DMSO, % at 10 µM. 1,700 tested, 4% active; in the data active means Nile Red retention ratio vs DMSO above about 190%;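 further: higher ratio means more blocking of Cdr2 efflux of the dye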
Cdr1 pump inh – Candida Cdr1 efflux pump inhibition; inhibition, % at 10 µM; S. cerevisiae AD/CaCDR1, Nile Red efflux, flow cytometry; 1,700 tested, 1% active; shares compounds with Efflux pump mplx; AID 588522;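 active means inhibition above the screen-wide mean plus twice its standard deviation, cut at about 32% in these data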
* hit, by the source's call.

O=C(COc1ccc(Cl)cc1Cl)NC1CCSC1=O (centres undefined) was read as Efflux pump mplx 1.7*, Arrestin-AP2 inh 7, Neddyl block -5, Cmpd fluor yeast 98, CaMdr1 efflux inh 0, CaCdr2 efflux inh 106 and Cdr1 pump inh 0.
Cc1cc(C)cc(NC(=O)c2ccc(NC3=NC4CS(=O)(=O)CC4S3)cc2)c1 (centres undefined) was read as Pemphigus Ab inh 98, Efflux pump mplx 0.9*, Arrestin-AP2 inh 11, Neddyl block -5, Cmpd fluor yeast 83, CaMdr1 efflux inh 0, CaCdr2 efflux inh 95 and Cdr1 pump inh 0.
`Nc1nonc1-n1nnc(C(=O)N/N=C/c2ccccc2)c1CSc1ccccc1` gave Pemphigus Ab inh 102, Efflux pump mplx 1, Arrestin-AP2 inh 35, Neddyl block -8, Cmpd fluor yeast 108, CaMdr1 efflux inh 0, CaCdr2 efflux inh 101 and Cdr1 pump inh 0.
`Cc1ccc(C)c(N2CCN(CC3CCCCC3)CC2)c1` gave Pemphigus Ab inh 102, Efflux pump mplx 0, Arrestin-AP2 inh 5 and Neddyl block -4.
CCCNC(=O)COC(=O)c1cc(-c2ccc(OC)cc2)nc2ccccc12 was read as Pemphigus Ab inh 102, Efflux pump mplx 0 and Arrestin-AP2 inh -9.
Screening Cc1cc2nc3s/c(=C/c4ccc(-c5ccccc5C(=O)O)o4)c(=O)n3c2cc1C returned Pemphigus Ab inh 343, Efflux pump mplx 0.9*, Arrestin-AP2 inh -12, Neddyl block -21, Cmpd fluor yeast 133, CaMdr1 efflux inh 0, CaCdr2 efflux inh 142 and Cdr1 pump inh 0.
For Fc1cccc(CSc2ncnc3c2oc2ccccc23)c1 the results were Pemphigus Ab inh 107, Efflux pump mplx 0, Arrestin-AP2 inh 0 and Neddyl block inactive.
Screening C[C@H](CO)N1C[C@H](C)[C@@H](CN(C)S(=O)(=O)c2cccc(F)c2)Oc2ncc(Br)cc2C1=O returned Pemphigus Ab inh 108 and Neddyl block -6.
`O=C(NCc1cccnc1)c1cc(C2CCCCN2S(=O)(=O)c2ccc(F)cc2F)on1` (centres undefined) gave Neddyl block 0.
`CCc1ccc([C@H]2[C@@H]3C(=O)C[C@@H]4C(=O)NC(=O)[C@@H]4[C@@H]3CN2S(=O)(=O)c2ccc(C)cc2)cc1` gave Neddyl block -7.
For CCC(=O)NC(c1ccco1)c1cc(Cl)c2cccnc2c1O (centres undefined) the results were Pemphigus Ab inh 102, Efflux pump mplx 3.0*, Arrestin-AP2 inh 6, Neddyl block -1, Cmpd fluor yeast 92, CaMdr1 efflux inh 0, CaCdr2 efflux inh 109 and Cdr1 pump inh 0.
O=C(C[C@H]1C(=O)N(Cc2cccnc2)C[C@@H]1Cc1ccccc1)Nc1ccc(Br)cc1 was read as Neddyl block 1.
For COc1ccc(-c2ccc3c(c2)S(=O)(=O)c2cccc(C(=O)NC4CCCCC4)c2C3=O)cc1OC the results were Pemphigus Ab inh 54*, Efflux pump mplx 1.1*, Arrestin-AP2 inh 1, Neddyl block 2, Cmpd fluor yeast 85, CaMdr1 efflux inh 0, CaCdr2 efflux inh 121 and Cdr1 pump inh 0.
Screening Cn1c(NCCN(CCO)CCCc2ccc([N+](=O)[O-])cc2)cc(=O)n(C)c1=O returned Pemphigus Ab inh 101, Efflux pump mplx 0, Arrestin-AP2 inh -6 and Neddyl block -26.
CNC(=S)Nc1ccc(C)cc1 was read as Pemphigus Ab inh 99, Efflux pump mplx 11*, Arrestin-AP2 inh -9, Neddyl block 2, Cmpd fluor yeast 100, CaMdr1 efflux inh 0, CaCdr2 efflux inh 102 and Cdr1 pump inh 0.
For COC/C=C/C1=CC2=CC(=O)C(C)(OC(=O)c3cnc4ccccc4n3)C(=O)C2=CN1Cc1ccc(OC)cc1 (centres undefined) the results were Pemphigus Ab inh 99, Efflux pump mplx 0.6*, Arrestin-AP2 inh 12, Neddyl block -13, Cmpd fluor yeast 121, CaMdr1 efflux inh 1, CaCdr2 efflux inh 114 and Cdr1 pump inh 0.
`CC1(C)CC2(CC(c3cccs3)c3cc(Cl)c(O)cc3O2)NC(=S)N1` (centres undefined) gave Pemphigus Ab inh 102, Efflux pump mplx 53*, Arrestin-AP2 inh 16, Neddyl block 1, Cmpd fluor yeast 102, CaMdr1 efflux inh 75*, CaCdr2 efflux inh 114 and Cdr1 pump inh 0.
Screening COc1ccc(-n2c(N)c(C(=O)Nc3c(C)n(C)n(-c4ccccc4)c3=O)c3nc4ccccc4nc32)cc1 returned Pemphigus Ab inh 124, Efflux pump mplx 0.8*, Arrestin-AP2 inh -16, Neddyl block 23, Cmpd fluor yeast 110, CaMdr1 efflux inh 0, CaCdr2 efflux inh 108 and Cdr1 pump inh 0.
For CCOC(=O)Cn1nc(-c2ccc(C)cc2)c2ccccc2c1=O the results were Pemphigus Ab inh 119, Efflux pump mplx 0, Arrestin-AP2 inh -16 and Neddyl block 6.
For Cc1ccc(CS(=O)(=O)Cc2ccc(C(=O)NCCCN3CC(C)CC(C)C3)o2)cc1 (centres undefined) the results were Pemphigus Ab inh 96, Efflux pump mplx 0, Arrestin-AP2 inh -4 and Neddyl block 2.
For Cc1ccc(-n2nc3c(=O)n(CCCC(=O)NCc4ccc(C)o4)nc(C)c3c2C)cc1 the results were Pemphigus Ab inh 102, Efflux pump mplx 0, Arrestin-AP2 inh -9, Neddyl block 6, Cmpd fluor yeast 103, CaMdr1 efflux inh 0, CaCdr2 efflux inh 98 and Cdr1 pump inh 0.
Screening CC(C)C(=O)N1CCC2(CC1)Oc1ccc(Cl)cc1C(=O)C21CC(c2ccc(Cl)cc2)=NO1 (centres undefined) returned Pemphigus Ab inh 105, Efflux pump mplx 0, Arrestin-AP2 inh 3, Neddyl block -5, Cmpd fluor yeast 103, CaMdr1 efflux inh 0, CaCdr2 efflux inh 121 and Cdr1 pump inh 0.
`O=C(CN1CCN(Cc2ccccc2Cl)CC1)N=Nc1c(O)[nH]c2ccccc12` gave Pemphigus Ab inh 100, Efflux pump mplx 13*, Arrestin-AP2 inh -8, Neddyl block -23, Cmpd fluor yeast 107, CaMdr1 efflux inh 0, CaCdr2 efflux inh 99 and Cdr1 pump inh 0.
Screening O=C(N/N=C/c1cccc(Oc2ccc([N+](=O)[O-])cc2[N+](=O)[O-])c1)c1cncc(Br)c1 returned Pemphigus Ab inh 123, Efflux pump mplx 0, Arrestin-AP2 inh -5 and Neddyl block -20.
`CCOc1ccccc1NC(=S)NC1CC2CCC1C2` (centres undefined) gave Pemphigus Ab inh 93, Efflux pump mplx 1.1*, Arrestin-AP2 inh 5, Neddyl block -3, Cmpd fluor yeast 102, CaMdr1 efflux inh 0, CaCdr2 efflux inh 108 and Cdr1 pump inh 0.
COc1ccc(/C=N/NC(=O)c2ccc(CSc3nc(C)cc(C)n3)cc2)cc1O was read as Pemphigus Ab inh 101, Efflux pump mplx 0, Arrestin-AP2 inh 9 and Neddyl block 13.
